Experimental data: ChEMBL document CHEMBL2040807, “Facile synthesis, cytotoxic and antimicrobial activity studies of a new group of 6-aryl-3-[4-(methylsulfonyl)benzyl]-7H-[1,2,4]triazolo[3,4-b][1,3,4]thiadiazines” (Eur J Med Chem, 2012)
In brackets after ≈: the same amount, converted by molar mass. Activity calls are given as the source filed them. The rule behind the calls is not given here.

Tests used:
RAW264.7 [1] = assay: Cytotoxicity against mouse RAW264.7 cells assessed as cell death at 12.5 uM after 48 hrs by MTT assay; type: functional; settings: pooled result: one value given for 2 cell lines, strains, targets or settings
Procedure, shortened: (§1)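 Both cell lines were seeded at 1×10⁴ cells per well, with viability checked first by trypan blue exclusion. Compounds were tested in triplicate for 48 h at 37 °C in 5% CO₂. Medium was then replaced with serum-free DMEM, MTT was added, and plates were held 3 h at 37 °C. Formazan was dissolved in DMSO for 15 min and read at 570 nm. % cell death = (A_DMSO − A_sample)/A_DMSO × 100.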

HT-29 [2] = assay: Cytotoxicity against human HT-29 cells after 48 hrs by MTT assay; type: functional, cell-based; settings: HT-29, 48 h
Procedure, shortened: (§2)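 Cells seeded at 1 x 10^4 per well (viability by Trypan blue exclusion) and treated in triplicate at 100, 50, 25 and […], 48 h at 37 °C, 5% CO2. Medium was then replaced with serum-free DMEM plus MTT for 3 h. Formazan was dissolved in DMSO for 15 min at 37 °C and read at 570 nm. % cell death was taken relative to vehicle (DMSO) control, and IC50 derived from it.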

RAW264.7 [3] = assay: Cytotoxicity against mouse RAW264.7 cells assessed as cell death at 100 uM after 48 hrs by MTT assay; type: functional; settings: pooled result: one value given for 2 cell lines, strains, targets or settings; procedure, shortened: as §1
RAW264.7 [4] = assay: Cytotoxicity against mouse RAW264.7 cells assessed as cell death at 50 uM after 48 hrs by MTT assay; type: functional; settings: pooled result: one value given for 2 cell lines, strains, targets or settings; procedure, shortened: as §1
Escherichia coli = assay: Antibacterial activity against Escherichia coli after 16 hrs by broth dilution method; type: functional
Procedure, shortened: (§3)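 Compound stocks at 1 mg/mL in DMF, serially twofold diluted in trypticase soya broth tubes. Organisms were grown 6 h at 37 °C in trypticase soya broth, adjusted to McFarland […] (10^8 cfu/mL) in PBS, then diluted 10^3-fold in broth to 10^5 cfu/mL; 1 mL of this inoculum was added per tube. Tubes were incubated 16 h at 37 °C, with inoculum and broth controls. MIC was read as the lowest concentration with no visible growth.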

RAW264.7 [5] = assay: Cytotoxicity against mouse RAW264.7 cells after 48 hrs by MTT assay; type: functional, cell-based; settings: RAW264.7, 48 h; procedure, shortened: as §2
Pseudomonas aeruginosa = assay: Antibacterial activity against Pseudomonas aeruginosa after 16 hrs by broth dilution method; type: functional; procedure, shortened: as §3
Staphylococcus aureus = assay: Antibacterial activity against Staphylococcus aureus after 16 hrs by broth dilution method; type: functional; procedure, shortened: as §3
RAW264.7 [6] = assay: Cytotoxicity against mouse RAW264.7 cells assessed as cell death at 25 uM after 48 hrs by MTT assay; type: functional; settings: pooled result: one value given for 2 cell lines, strains, targets or settings; procedure, shortened: as §1
Bacillus cereus = assay: Antibacterial activity against Bacillus cereus after 16 hrs by broth dilution method; type: functional; procedure, shortened: as §3
Candida albicans = assay: Antifungal activity against Candida albicans after 16 hrs by broth dilution method; type: functional; procedure, shortened: as §3
HT-29 [7] = assay: Cytotoxicity against human HT-29 cells assessed as cell death at 12.5 uM after 48 hrs by MTT assay; type: functional; settings: pooled result: one value given for 2 cell lines, strains, targets or settings; procedure, shortened: as §1
HT-29 [8] = assay: Cytotoxicity against human HT-29 cells assessed as cell death at 25 uM after 48 hrs by MTT assay; type: functional; settings: pooled result: one value given for 2 cell lines, strains, targets or settings; procedure, shortened: as §1
HT-29 [9] = assay: Cytotoxicity against human HT-29 cells assessed as cell death at 2.5 uM after 48 hrs by MTT assay; type: functional
RAW264.7 [10] = assay: Cytotoxicity against mouse RAW264.7 cells assessed as cell death at 2.5 uM after 48 hrs by MTT assay; type: functional

SMILES | Activity (RAW264.7 [1]) | IC50 (HT-29 [2]) [µM] | Activity (RAW264.7 [3]) [%] | Activity (RAW264.7 [4]) [%] | MIC (Escherichia coli) [µg/mL] | IC50 (RAW264.7 [5]) [µM] | MIC (Pseudomonas aeruginosa) [µg/mL] | MIC (Staphylococcus aureus) [µg/mL] | Activity (RAW264.7 [6]) | MIC (Bacillus cereus) [µg/mL] | MIC (Candida albicans) [µg/mL] | Activity (HT-29 [7]) | Activity (HT-29 [8]) | Activity (HT-29 [9]) [%] | Activity (RAW264.7 [10]) [%]
CS(=O)(=O)c1ccc(Cc2nnc3n2N=C(c2ccc(-c4ccccc4)cc2)CS3)cc1 | 58.2% | 12.5 | 74.77 | 67.93 | 6.25 (≈ 13.6 µM) | 12.5 | 6.25 (≈ 13.6 µM) | 6.25 (≈ 13.6 µM) | 60.19% | 6.25 (≈ 13.6 µM) | 6.25 (≈ 13.6 µM) |  |  |  | 
CS(=O)(=O)c1ccc(Cc2nnc3n2N=C(c2ccc(Cl)cc2Cl)CS3)cc1 | 27.99% | > 100 | 30.99 | 27.33 | 3.12 (≈ 6.89 µM) | > 100 | 6.25 (≈ 13.8 µM) | 12.5 (≈ 27.6 µM) | 24.19% | 6.25 (≈ 13.8 µM) | 6.25 (≈ 13.8 µM) |  |  |  | 
CS(=O)(=O)c1ccc(Cc2nnc3n2N=C(c2cc(Cl)cc4c2-c2ccc(Cl)cc2C4)CS3)cc1 | 41.05% | 100 | 50.33 | 43.12 | 6.25 (≈ 11.5 µM) | 100 | 3.12 (≈ 5.77 µM) | 12.5 (≈ 23.1 µM) | 44.8% | 6.25 (≈ 11.5 µM) | 6.25 (≈ 11.5 µM) |  |  |  | 
CS(=O)(=O)c1ccc(Cc2nnc3n2N=C(c2cc(Cl)sc2Cl)CS3)cc1 | inactive | > 100 | 47.27 | 25.54 | 6.25 (≈ 13.6 µM) | > 100 | 6.25 (≈ 13.6 µM) | 6.25 (≈ 13.6 µM) | inactive | 6.25 (≈ 13.6 µM) | 3.12 (≈ 6.8 µM) | inactive | inactive |  | 
CS(=O)(=O)c1ccc(Cc2nnc3n2N=C(c2cc4ccccc4c(=O)o2)CS3)cc1 | 22.43% | > 100 | 10.63 | 14.86 | 6.25 (≈ 13.8 µM) | > 100 | 6.25 (≈ 13.8 µM) | 6.25 (≈ 13.8 µM) | 25.58% | 6.25 (≈ 13.8 µM) | 3.12 (≈ 6.91 µM) |  |  |  | 
CC1(C)S[C@@H]2[C@H](NC(=O)Cc3ccccc3)C(=O)N2[C@H]1C(=O)O [PENICILLIN G] |  |  |  |  | 0.12 (≈ 0.359 µM) |  | 0.12 (≈ 0.359 µM) | 0.12 (≈ 0.359 µM) |  | 0.12 (≈ 0.359 µM) |  |  |  |  | 
OC(Cn1cncn1)(Cn1cncn1)c1ccc(F)cc1F [FLUCONAZOLE] |  |  |  |  |  |  |  |  |  |  | 0.8 (≈ 2.61 µM) |  |  |  | 
CS(=O)(=O)c1ccc(Cc2nnc3n2N=C(c2ccc(O)c(C(N)=O)c2)CS3)cc1 | 24.81% | > 100 | 37.08 | 33.06 | 6.25 (≈ 14.1 µM) | > 100 | 6.25 (≈ 14.1 µM) | 12.5 (≈ 28.2 µM) | 24.66% | 3.12 (≈ 7.05 µM) | 3.12 (≈ 7.05 µM) |  |  |  | 
CS(=O)(=O)c1ccc(Cc2nnc3n2N=C(c2cc(Cl)sc2S(N)(=O)=O)CS3)cc1 | 22.8% | > 100 | 35.22 | 27.46 | 6.25 (≈ 12.4 µM) | > 100 | 6.25 (≈ 12.4 µM) | 12.5 (≈ 24.8 µM) | 18.66% | 12.5 (≈ 24.8 µM) | 6.25 (≈ 12.4 µM) |  |  |  | 
CS(=O)(=O)c1ccc(Cc2nnc3n2N=C(c2ccccc2)CS3)cc1 | 41.97% | 25 | 55.51 | 46.73 | 6.25 (≈ 16.3 µM) | 25 | 6.25 (≈ 16.3 µM) | 6.25 (≈ 16.3 µM) | 50.95% | 6.25 (≈ 16.3 µM) | 25 (≈ 65 µM) |  |  |  | 
Cc1ccc(C2=Nn3c(Cc4ccc(S(C)(=O)=O)cc4)nnc3SC2)cc1 | inactive | > 100 | 38.53 | 37.91 | 12.5 (≈ 31.4 µM) | > 100 | 12.5 (≈ 31.4 µM) | 12.5 (≈ 31.4 µM) | 1.26% | 12.5 (≈ 31.4 µM) | 1.56 (≈ 3.92 µM) | inactive |  |  | 
COc1cccc2c1C(=O)c1c(O)c3c(c(O)c1C2=O)C[C@@](O)(C(=O)CO)C[C@@H]3O[C@H]1C[C@H](N)[C@H](O)[C@H](C)O1 [DOXORUBICIN] |  |  |  |  |  |  |  |  |  |  |  |  |  | 78.2 | 78.2
